# Measured values reported in ChEMBL document CHEMBL4400549, “DPD-Inspired Discovery of Novel LsrK Kinase Inhibitors: An Opportunity To Fight Antimicrobial Resistance” (J Med Chem, 2019).
# pIC50: −log10 of the molar value.
# Biological target: T1, Autoinducer-2 kinase (Salmonella typhimurium (strain LT2 / SGSC1412 / ATCC 700720)) (UniProt Q8ZKQ6)
# T1 sequence (whole entry): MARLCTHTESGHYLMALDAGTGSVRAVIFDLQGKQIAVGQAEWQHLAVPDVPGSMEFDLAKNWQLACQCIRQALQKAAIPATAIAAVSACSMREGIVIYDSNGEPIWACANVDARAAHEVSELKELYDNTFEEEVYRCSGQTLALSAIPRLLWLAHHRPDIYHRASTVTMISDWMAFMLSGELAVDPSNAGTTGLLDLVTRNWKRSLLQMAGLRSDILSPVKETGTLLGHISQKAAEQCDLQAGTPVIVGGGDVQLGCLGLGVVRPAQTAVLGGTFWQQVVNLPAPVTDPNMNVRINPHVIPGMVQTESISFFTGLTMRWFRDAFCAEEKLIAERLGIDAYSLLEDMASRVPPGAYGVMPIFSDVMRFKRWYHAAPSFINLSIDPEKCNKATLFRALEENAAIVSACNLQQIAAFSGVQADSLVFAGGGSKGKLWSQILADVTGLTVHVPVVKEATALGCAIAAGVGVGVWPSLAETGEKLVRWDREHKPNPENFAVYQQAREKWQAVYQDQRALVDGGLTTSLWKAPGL
# Assay: Inhibition of Salmonella typhimurium LsrK expressed in Escherichia coli MET1158 at 200 uM using (S)-DPD as substrate after 15 mins by Kinase Glo luminescence assay relative to control
# Details: Salmonella enterica subsp. enterica serovar Typhimurium
# Method in brief: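 Compound at 200 µM in triplicate with 300 nM LsrK, 300 µM (S)-DPD and 100 µM ATP in 25 mM triethanolamine pH 7.4, 200 µM MgCl2, 0.1 mg/mL BSA; 15 min incubation, then Kinase Glo reagent; luminescence read after 30 min; percent inhibition.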
row,Structure (SMILES),inhibition
1,Cn1nc(C2CCCCC2)cc1C1COC2(CCCCC2)O1 (stereo not given),1.51%
2,c1ccc(-c2cc(C3COC4(CCCCC4)O3)nc(C3CC3)n2)cc1 (stereo not given),15.2%
3,Cc1nc(C2CC2)cc(C(O)CO)c1C(=O)O (stereo not given),1.33%
4,Cc1cccc(-c2cc(C3COC4(CCCCC4)O3)n(C)n2)c1 (stereo not given),1.07%
5,c1ccc(-c2nc(C3CC3)cc(C3COC4(CCCCC4)O3)n2)nc1 (stereo not given),21.2%
6,Cc1nc(-c2ccccc2)cc(C(O)CO)n1 (stereo not given),0.22%
7,Cc1nc2cnc(C(O)CO)cc2s1 (stereo not given),0.1%
8,OCC(O)c1cc(-c2ccccc2)nc(C2CC2)n1 (stereo not given),24.5%
9,Cn1nc(-c2cc3ccccc3[nH]2)cc1C1COC2(CCCCC2)O1 (stereo not given),4.38%
10,Cn1nc(-c2cccc(C#N)c2)cc1C1COC2(CCCCC2)O1 (stereo not given),0%
11,Cn1nc(C23CC4CC(CC(C4)C2)C3)cc1C(O)CO (stereo not given),0%
12,CN(C)c1ccc(-c2cc(C3COC4(CCCCC4)O3)n(C)n2)cc1 (stereo not given),0.19%
13,OCC(O)c1cc2ccccc2cn1 (stereo not given),0.48%
14,OCC(O)c1cc(-c2ccccc2)n[nH]1 (stereo not given),0%
15,Cn1nc(C2CCCC2)cc1C(O)CO (stereo not given),0%
16,Cc1cc(-c2ccccc2)nn1C,2.01%
17,OCC(O)c1cc(C2CC2)nc(-c2ccccc2)n1 (stereo not given),21.6%
18,Oc1ccc2cc(C3COC4(CCCCC4)O3)ncc2c1 (stereo not given),28.6%
19,CCCc1nc(-c2cccs2)cc(C(O)CO)n1 (stereo not given),47.8%
20,Cn1nc(-c2ccon2)cc1C1COC2(CCCCC2)O1 (stereo not given),9.83%
21,OCC(O)c1cc(C2CCCC2)n[nH]1 (stereo not given),0%
22,Cn1nc(C2CCCC2)cc1C1COC2(CCCCC2)O1 (stereo not given),0%
23,Cn1nc(C23CC4CC(CC(C4)C2)C3)cc1C1COC2(CCCCC2)O1 (stereo not given),0%
24,OCC(O)c1cc(C23CC4CC(CC(C4)C2)C3)n[nH]1 (stereo not given),0%
25,CCOC(=O)c1c(C2COC3(CCCCC3)O2)cc(-c2ccccc2)nc1C (stereo not given),0.1%
26,OCC(O)c1cc(-c2cccs2)nc(-c2cccc(F)c2)n1 (stereo not given),19.8%
27,CC(=O)N1CCC2(CC1)OCC(c1cc(-c3ccccc3)nn1C)O2 (stereo not given),2.07%

row,Structure (SMILES),inhibition
1,OCC(O)c1cc(C2CC2)nc(-c2ccccn2)n1 (stereo not given),2.94%
2,OCC(O)c1cc(C2CC2)n[nH]1 (stereo not given),0%
3,CC(C)c1cc(C2COC3(CCCCC3)O2)n(C)n1 (stereo not given),0%
4,OCC(O)c1cc2c(F)cccc2cn1 (stereo not given),0.65%
5,c1cc2cc(C3COC4(CCCCC4)O3)ncc2o1 (stereo not given),5.75%
6,OCC(O)c1cc(-c2cccs2)n[nH]1 (stereo not given),0%
7,c1coc(-c2cc(C3COC4(CCCCC4)O3)[nH]n2)c1 (stereo not given),43.5%
8,Cc1ccc2cnc(C(O)CO)cc2c1 (stereo not given),0.4%
9,Cn1nc(-c2ccccc2)cc1C1COC2(CCCCC2)O1 (stereo not given),78%
10,Cn1nc(-c2cccs2)cc1C(O)CO (stereo not given),0%
11,N#CCCn1nc(-c2ccccc2)cc1C1COC2(CCCCC2)O1 (stereo not given),0%
12,c1c(C23CC4CC(CC(C4)C2)C3)n[nH]c1C1COC2(CCCCC2)O1 (stereo not given),0%
13,Cn1nc(-c2ccccc2)cc1C1COC2(CCCC2)O1 (stereo not given),5.56%
14,c1csc(-c2cc(C3COC4(CCCCC4)O3)[nH]n2)c1 (stereo not given),26.5%
15,Cn1nc(-c2ccccc2)cc1C(O)CO (stereo not given),0%
16,c1ccc(-c2cc(C3COC4(CCCCC4)O3)n(C3CC3)n2)cc1 (stereo not given),0%
17,Cn1nc(-c2ccco2)cc1C1COC2(CCCCC2)O1 (stereo not given),51.6%
18,Cn1nc(C2CC2)cc1C1COC2(CCCCC2)O1 (stereo not given),0%
19,CC(C)n1nc(-c2ccccc2)cc1C1COC2(CCCCC2)O1 (stereo not given),0%
20,Cc1nc(-c2ccccc2)cc(C(O)CO)c1C(=O)O (stereo not given),0.81%
21,c1ccc(-c2cc(C3COC4(CCCCC4)O3)n(-c3ccccc3)n2)cc1 (stereo not given),0%
22,CCn1nc(-c2ccccc2)cc1C1COC2(CCCCC2)O1 (stereo not given),0%
23,c1c(C2CCCC2)n[nH]c1C1COC2(CCCCC2)O1 (stereo not given),0%
24,Cn1nc(-c2cccs2)cc1C1COC2(CCCCC2)O1 (stereo not given),0%
25,c1ccc(-c2cc(C3COC4(CCCCC4)O3)[nH]n2)cc1 (stereo not given),53.6%
26,Fc1cccc(-c2nc(-c3cccs3)cc(C3COC4(CCCCC4)O3)n2)c1 (stereo not given),0.2%
27,Fc1cccc2cnc(C3COC4(CCCCC4)O3)cc12 (stereo not given),1.76%

row,Structure (SMILES),inhibition
1,CCCc1nc(-c2cccs2)cc(C2COC3(CCCCC3)O2)n1 (stereo not given),0.96%
2,c1c(C2CC2)n[nH]c1C1COC2(CCCCC2)O1 (stereo not given),1.47%
3,OCC(O)c1cc(-c2ccco2)n[nH]1 (stereo not given),0%
4,Cn1nc(-c2ccccc2)cc1C1COC2(CCCCCC2)O1 (stereo not given),0%
5,OCC(O)c1cc2ccsc2cn1 (stereo not given),0.17%
6,CC(C)c1cc(C(O)CO)n(C)n1 (stereo not given),0%
7,c1ccc(-c2nc(C3CC3)cc(C3COC4(CCCCC4)O3)n2)cc1 (stereo not given),0.76%
8,c1ccc(-c2cc(C3COC4(CCCCC4)O3)n(C3CCCC3)n2)cc1 (stereo not given),0%
9,Cn1nc(-c2cc(F)cc(Cl)c2)cc1C1COC2(CCCCC2)O1 (stereo not given),4.42%
10,Cn1nc(-c2cccnc2)cc1C1COC2(CCCCC2)O1 (stereo not given),4.92%
11,Cc1nc(-c2ccccc2)cc(C2COC3(CCCCC3)O2)c1C(=O)O (stereo not given),0%
12,c1ccc2cc(C3COC4(CCCCC4)O3)ncc2c1 (stereo not given),14.9%
13,Cc1nc(-c2ccccc2)cc(C2COC3(CCCCC3)O2)n1 (stereo not given),9.41%
14,Cc1nc(C2CC2)cc(C2COC3(CCCCC3)O2)c1C(=O)O (stereo not given),6.26%
15,Cc1nc2cc(C3COC4(CCCCC4)O3)ncc2s1 (stereo not given),6.32%
16,CCOC(=O)c1c(C2COC3(CCCCC3)O2)cc(C2CC2)nc1C (stereo not given),0.36%
17,c1cc2cc(C3COC4(CCCCC4)O3)ncc2s1 (stereo not given),11.1%
18,Cn1nc(-c2ccco2)cc1C(O)CO (stereo not given),0%
19,CC(C)c1cc(C(O)CO)[nH]n1 (stereo not given),0%
20,Cc1ccc2cnc(C3COC4(CCCCC4)O3)cc2c1 (stereo not given),1.66%
21,OCC(O)c1cc2ccc(O)cc2cn1 (stereo not given),1.67%
22,Cn1nc(-c2ccccc2)cc1C1COC2(CCOCC2)O1 (stereo not given),31.1%
23,OCC(O)c1cc2ccoc2cn1 (stereo not given),2.07%
24,Cn1nc(C2CC2)cc1C(O)CO (stereo not given),0%
25,CC(C)c1cc(C2COC3(CCCCC3)O2)[nH]n1 (stereo not given),7.14%

# Biological target: T2, Autoinducer-2 kinase (Salmonella typhimurium (strain LT2 / SGSC1412 / ATCC 700720), UniProt Q8ZKQ6)
# T2 sequence (Q8ZKQ6 whole entry): T1 sequence (whole entry)
# Assay: Inhibition of Salmonella typhimurium LsrK expressed in Escherichia coli MET1158 using (S)-DPD as substrate after 15 mins by Kinase Glo luminescence assay
# Design: species or system Salmonella enterica subsp. enterica serovar Typhimurium
# Details: not given
# Method in brief: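 Dose-response at 6 concentrations (25–500 µM); 300 nM LsrK, 300 µM (S)-DPD, 100 µM ATP in 25 mM triethanolamine pH 7.4, 200 µM MgCl2, 0.1 mg/mL BSA plus Triton X-100; 15 min, Kinase Glo readout after 30 min; IC50 by four-parameter logistic fit; mean ±SD of two independent experiments (n = 4).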
row,Structure (SMILES),pIC50
1,c1coc(-c2cc(C3COC4(CCCCC4)O3)[nH]n2)c1 (stereo not given),3.42
2,Cn1nc(-c2ccccc2)cc1C1COC2(CCCCC2)O1 (stereo not given),3.92
3,Cn1nc(-c2ccco2)cc1C1COC2(CCCCC2)O1 (stereo not given),3.55
4,c1ccc(-c2cc(C3COC4(CCCCC4)O3)[nH]n2)cc1 (stereo not given),3.32

# Biological target: Glycerol kinase (Escherichia coli (strain K12)) (UniProt P0A6F3)
# Sequence (P0A6F3 whole entry): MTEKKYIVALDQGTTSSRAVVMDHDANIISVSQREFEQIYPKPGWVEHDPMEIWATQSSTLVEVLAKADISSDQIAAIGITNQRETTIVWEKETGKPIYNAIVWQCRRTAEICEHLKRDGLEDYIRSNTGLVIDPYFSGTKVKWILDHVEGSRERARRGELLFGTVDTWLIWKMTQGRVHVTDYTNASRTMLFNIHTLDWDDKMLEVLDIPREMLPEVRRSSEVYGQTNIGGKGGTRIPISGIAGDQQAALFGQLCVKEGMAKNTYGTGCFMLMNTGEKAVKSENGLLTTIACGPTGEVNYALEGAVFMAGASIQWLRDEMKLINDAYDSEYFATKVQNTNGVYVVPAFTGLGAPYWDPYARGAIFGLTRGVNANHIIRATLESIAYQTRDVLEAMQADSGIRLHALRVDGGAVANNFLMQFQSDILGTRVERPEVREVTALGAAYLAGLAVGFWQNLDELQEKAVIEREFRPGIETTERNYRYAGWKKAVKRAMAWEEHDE
# Assay: Inhibition of Escherichia coli K12 glycerokinase at 25 to 500 uM using glycerol as substrate after 15 mins by Kinase Glo luminescence assay
# Details: Escherichia coli K-12
# Method in brief: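 E. coli glycerokinase 0.3 U/mL with 300 µM glycerol, then 100 µM ATP; run as the LsrK protocol (triethanolamine pH 7.4 buffer, 15 min incubation, Kinase Glo luminescence read after 30 min).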
row,Structure (SMILES),inhibition
1,c1coc(-c2cc(C3COC4(CCCCC4)O3)[nH]n2)c1 (stereo not given),Dose-dependent effect
2,Cn1nc(-c2ccco2)cc1C1COC2(CCCCC2)O1 (stereo not given),Dose-dependent effect
